# From ChEMBL document CHEMBL4190388, “Discovery and Optimization of Indolyl-Containing 4-Hydroxy-2-Pyridone Type II DNA Topoisomerase Inhibitors Active against Multidrug Resistant Gram-negative Bacteria” (J Med Chem, 2018)
# Assays:
# [1] = tested on: Escherichia coli; assay: Antibacterial activity against wild type Escherichia coli ATCC 25922 in presence of HSA by CLSI M100-S17 protocol based method; type: functional
# [2] = tested on: Escherichia coli; assay: Selectivity ratio of MIC for wild type Escherichia coli ATCC 25922 in presence of HSA to MIC for wild type Escherichia coli ATCC 25922; type: functional
# [3] = tested on: Escherichia coli; assay: Antibacterial activity against wild type Escherichia coli ATCC 25922 by CLSI M100-S17 protocol based method; type: functional
# [4] = tested on: Escherichia coli; assay: Antibacterial activity against fluoroquinolone resistant Escherichia coli SKM18 by CLSI M100-S17 protocol based method; type: functional
# [5] = tested on: Escherichia coli; assay: Antibacterial activity against quinolone resistance Escherichia coli isolate ELZ4251 harboring gyrA/parC mutant by CLSI M100-S17 protocol based method; type: functional
# [6] = Inhibition of Escherichia coli DNA topoisomerase 4 assessed as reduction in decatenation activity using kinetoplast concatenated DNA as substrate after 30 mins by picogreen dye based fluorescence assay
# [7] = tested on: Acinetobacter baumannii; assay: Antibacterial activity against fluoroquinolone resistant Acinetobacter baumannii isolate MMX2240 by CLSI M100-S17 protocol based method; type: functional
# [8] = Inhibition of His tagged Escherichia coli ATCC 25922 DNA gyrase A expressed in Escherichia coli BL21 (DE3) pLysS cells assessed as reduction in enzyme-mediated supercoiling of relaxed plasmid DNA pNO1 after 30 mins in presence of biotinylated TFO1 by fluorescence assay
# [9] = tested on: Klebsiella pneumoniae; assay: Antibacterial activity against wild type Klebsiella pneumoniae ATCC 35657 by CLSI M100-S17 protocol based method; type: functional
# [10] = tested on: Acinetobacter baumannii; assay: Antibacterial activity against wild type Acinetobacter baumannii ATCC BAA-747 by CLSI M100-S17 protocol based method; type: functional
# [11] = tested on: Mus musculus; assay: Terminal half life in CD1 mouse plasma at 10 mg/kg, iv by LC-MS/MS analysis; type: ADME, organism-based; details: in vivo
# [12] = tested on: Mus musculus; assay: AUC (0 to 24 hrs) in CD1 mouse plasma at 10 mg/kg, iv by LC-MS/MS analysis; type: ADME, organism-based; parameters: time < 24 hr, dose 10 mg/kg, route intravenous; details: in vivo
# In short: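 CD-1 mice given a single 10 mg/kg iv dose (n = 3), in either 10% DMSO plus 1% Tween 80 in pH 8.0 phosphate buffer or 20% (2-hydroxypropyl)-β-cyclodextrin in pH 4.0 citrate buffer; plasma exposure measured.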
# [13] = Fraction unbound in mouse plasma at 1 uM by equilibrium dialysis method; type: ADME, cell-free
# [14] = tested on: Mus musculus; assay: Volume of distribution at steady state in CD1 mouse plasma at 10 mg/kg, iv by LC-MS/MS analysis; type: ADME, organism-based; details: in vivo
# [15] = Oral bioavailability in CD1 mouse plasma by LC-MS/MS analysis; type: ADME, organism-based
# [16] = tested on: Escherichia coli; assay: Antibacterial activity against quinolone resistant Escherichia coli by broth microdilution method; type: functional; details: Escherichia coli
# In short: (§1)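 MICs were determined by CLSI broth methods, except that organisms were grown in brain–heart–infusion medium. The panel comprised wild-type and resistant E. coli and A. baumannii strains, including 12 strains whose details are given by reference.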
# [17] = tested on: Acinetobacter baumannii; assay: Antibacterial activity against beta-lactam resistant Acinetobacter baumannii by broth microdilution method; type: functional; details: Acinetobacter baumannii; in short: as §1
# [18] = tested on: Acinetobacter baumannii; assay: Antibacterial activity against quinolone resistant Acinetobacter baumannii by broth microdilution method; type: functional; details: Acinetobacter baumannii; in short: as §1
# [19] = tested on: Acinetobacter baumannii; assay: Antibacterial activity against multidrug resistant Acinetobacter baumannii by broth microdilution method; type: functional; details: Acinetobacter baumannii; in short: as §1
# [20] = tested on: Escherichia coli; assay: Antibacterial activity against multidrug resistant Escherichia coli by broth microdilution method; type: functional; details: Escherichia coli; in short: as §1
# [21] = tested on: Acinetobacter baumannii; assay: Antibacterial activity against aminoglycoside resistant Acinetobacter baumannii by broth microdilution method; type: functional; details: Acinetobacter baumannii; in short: as §1
# [22] = tested on: Acinetobacter baumannii; assay: Antibacterial activity against carbapenem resistant Acinetobacter baumannii by broth microdilution method; type: functional; details: Acinetobacter baumannii; in short: as §1
# [23] = tested on: Escherichia coli; assay: Antibacterial activity against wild type Escherichia coli by broth microdilution method; type: functional; in short: as §1
# [24] = tested on: Escherichia coli; assay: Antibacterial activity against beta-lactam resistant Escherichia coli by broth microdilution method; type: functional; details: Escherichia coli; in short: as §1
# [25] = tested on: Acinetobacter baumannii; assay: Antibacterial activity against wild type Acinetobacter baumannii by broth microdilution method; type: functional; in short: as §1
# [26] = tested on: Escherichia coli; assay: Antibacterial activity against aminoglycoside resistant Escherichia coli by broth microdilution method; type: functional; details: Escherichia coli; in short: as §1
smiles,measurement,setting,value
CCc1c(-c2ccc3c(c2)cc(C)n3C)[nH]c(=O)c(C(=O)O)c1O,MIC,[1],> 62.5 µg/mL
same,Ratio,[2],>40
same,MIC,[3],1.6 µg/mL
same,MIC,[4],> 62.5 µg/mL
same,MIC,[5],62.5 µg/mL
CNCc1cc2cc3c(cc2n1C)CCCc1c-3[nH]c(=O)c(C(=O)O)c1O,IC50,[6],3.7 µM
same,MIC,[7],1.6 µg/mL
same,IC50,[8],0.1 µM
same,MIC,[1],3.1 µg/mL
same,Ratio,[2],4 - 16
same,MIC,[3],0.39 µg/mL
same,MIC,[4],0.39 µg/mL
same,MIC,[5],0.8 µg/mL
same,MIC,[9],0.39 µg/mL
same,MIC,[10],1.6 µg/mL
CNCc1cc2c3c(ccc2n1C)-c1[nH]c(=O)c(C(=O)O)c(O)c1CCC3,IC50,[6],27.9 µM
same,IC50,[8],1 µM
same,MIC,[3],> 12.5 µg/mL
same,MIC,[4],6.3 µg/mL
CCNCc1cc2cc3c(cc2n1C)Cc1c-3[nH]c(=O)c(C(=O)O)c1O,IC50,[6],> 11.1 µM
same,IC50,[8],> 11.1 µM
same,MIC,[3],> 62.5 µg/mL
same,MIC,[4],> 62.5 µg/mL
CCc1c(-c2ccc3c(c2)cc(CN(C)C)n3C)[nH]c(=O)c(C(=O)O)c1O,MIC,[7],3.1 µg/mL
same,MIC,[1],3.1 µg/mL
same,Ratio,[2],2 - 4
same,MIC,[3],0.39 µg/mL
same,MIC,[4],6.3 µg/mL
same,MIC,[5],6.3 µg/mL
same,MIC,[9],0.78 µg/mL
same,MIC,[10],0.78 µg/mL
Cn1c(CNC2(C)CCC2)cc2cc3c(cc21)CCCc1c-3[nH]c(=O)c(C(=O)O)c1O,beta t1/2,[11],3.1 h
same,MIC,[7],1 µg/mL
same,AUC,[12],4580 ng·h/mL
same,MIC,[1],7.8 µg/mL
same,Ratio,[2],4 - 16
same,MIC,[3],1 µg/mL
same,Fu,[13],0.047
same,MIC,[4],1 µg/mL
same,Vdss,[14],7.1 L/kg
same,MIC,[9],1 µg/mL
same,bioavailability,[15],65%
same,MIC,[10],0.5 µg/mL
CNCc1cc2cc3c(cc2n1C)SCCc1c-3[nH]c(=O)c(C(=O)O)c1O,MIC,[7],7.8 µg/mL
same,MIC,[1],7.8 µg/mL
same,Ratio,[2],8 - 16
same,MIC,[3],1 µg/mL
same,MIC,[4],0.49 µg/mL
same,MIC,[5],1.6 µg/mL
same,MIC,[9],1 µg/mL
same,MIC,[10],3.9 µg/mL
Cn1c(CN2CCCC2)cc2cc3c(cc21)CCCc1c-3[nH]c(=O)c(C(=O)O)c1O,beta t1/2,[11],2.8 h
same,MIC,[7],1.6 µg/mL
same,MIC90,[16],0.5 µg/mL
same,MIC,[16]; read-out: MIC,0.12 to 0.5 µg/mL
same,MIC50,[17],2 µg/mL
same,MIC90,[17],16 µg/mL
same,MIC,[17]; read-out: MIC,0.12 to 16 µg/mL
same,MIC50,[18],2 µg/mL
same,MIC90,[18],16 µg/mL
same,MIC,[18]; read-out: MIC,0.12 to 16 µg/mL
same,AUC,[12],4050 ng·h/mL
same,MIC,[1],6.3 µg/mL
same,MIC,[3],0.78 µg/mL
same,Fu,[13],0.11
same,MIC,[4],0.78 µg/mL
same,MIC,[5],1.6 µg/mL
same,MIC50,[19],2 µg/mL
same,MIC90,[19],16 µg/mL
same,MIC,[19]; read-out: MIC,0.12 to 16 µg/mL
same,Vdss,[14],8.1 L/kg
same,MIC90,[20],0.5 µg/mL
same,MIC,[20]; read-out: MIC,0.12 to 0.5 µg/mL
same,MIC,[9],0.78 µg/mL
same,MIC50,[21],2 µg/mL
same,MIC90,[21],16 µg/mL
same,MIC,[21]; read-out: MIC,0.12 to 16 µg/mL
same,MIC50,[22],2 µg/mL
same,MIC90,[22],16 µg/mL
same,MIC,[22]; read-out: MIC,0.12 to 16 µg/mL
same,MIC90,[23],0.5 µg/mL
same,MIC90,[24],0.5 µg/mL
same,MIC,[24]; read-out: MIC,0.12 to 0.5 µg/mL
same,bioavailability,[15],33%
same,MIC,[10],0.78 µg/mL
same,MIC50,[25],2 µg/mL
same,MIC90,[25],16 µg/mL
same,MIC90,[26],0.5 µg/mL
same,MIC,[26]; read-out: MIC,0.12 to 0.5 µg/mL
CCNCc1cc2c3c(ccc2n1C)-c1[nH]c(=O)c(C(=O)O)c(O)c1CCC3,IC50,[6],19 µM
same,MIC,[3],12.5 µg/mL
same,MIC,[4],6.3 µg/mL
